The source of these data is ChEMBL document CHEMBL5705899 (Biochem J, 2014).

Active and inactive are the calls of the source. The rule behind the calls is not given here.

For experiment [1], the target named is Dual specificity tyrosine-phosphorylation-regulated kinase 1A (Homo sapiens) (UniProt Q13627). Put plainly: Inhibition of recombinant human N-terminal GST-tagged DYRK1A (1 to 502 residues) expressed in Escherichia coli assessed as remaining activity at 1 uM using KKISGRLSPIMTEQ as substrate incubated for 30 mins in presence of [gamma-33P]ATP by filter binding method relative to control.

Experiment [2] has as its target Rho-associated protein kinase 1 (Homo sapiens) (UniProt Q13464). Nature of the experiment: Inhibition of human ROCK1 at 1 uM using 3xChocktide-PKC as substrate in presence of 33P-ATP by ProQinase assay.
Experiment [3] has as its target PAS domain-containing serine/threonine-protein kinase (Homo sapiens) (UniProt Q96RG2). Nature of the experiment: Inhibition of human PASK at 1 uM using RBER-CHKtide as substrate in presence of 33P-ATP by ProQinase assay.
In experiment [4] the target is Serine/threonine-protein kinase BRSK2 (Homo sapiens) (UniProt Q8IWQ3). Put plainly: Inhibition of recombinant human N-terminal His6-tagged BRSK2 (2 to 674 residues) expressed in baculovirus infected Sf21 cells assessed as remaining activity at 1 uM using KKLNRTLSFAEPG as substrate incubated for 30 mins in presence of [gamma-33P]ATP by filter binding method relative to control.

Experiment [5] deals with Mitogen-activated protein kinase kinase kinase kinase 5 (Homo sapiens) (UniProt Q9Y4K4). Nature of the experiment: Inhibition of human MAP4K5 at 1 uM using casein as substrate in presence of 33P-ATP by ProQinase assay.
Experiment [6] concerns the target Inhibitor of nuclear factor kappa-B kinase subunit beta (Homo sapiens) (UniProt O14920). Nature of the experiment: Inhibition of human IKKbeta at 1 uM using RBER-CHKtide as substrate in presence of 33P-ATP by ProQinase assay.
The target in experiment [7] is Epidermal growth factor receptor (Homo sapiens) (UniProt P00533). Put plainly: Inhibition of human EGFR at 1 uM using RBER-CHKtide as substrate in presence of 33P-ATP by ProQinase assay.
The target of experiment [8] is Serine/threonine-protein kinase 33 (Homo sapiens) (UniProt Q9BYT3). Nature of the experiment: Inhibition of recombinant human N-terminal GST-tagged STK33 (1 to 514 residues) expressed in baculovirus infected Sf21 cells assessed as remaining activity at 1 uM using AALVRQMSVAFFFKKKKK as substrate incubated for 30 mins in presence of [gamma-33P]ATP by filter binding method relative to control.

In experiment [9] the target is Ribosomal protein S6 kinase alpha-1 (Homo sapiens) (UniProt Q15418). Nature of the experiment: Inhibition of recombinant human N-terminal His6-tagged RSK1 (1 to 735 residues) expressed in baculovirus infected Sf21 cells assessed as remaining activity at 1 uM using KKLNRTLSVA as substrate incubated for 30 mins in presence of [gamma-33P]ATP by filter binding method relative to control.

For experiment [10], the target named is Protein kinase C iota type (Homo sapiens) (UniProt P41743). Nature of the experiment: Inhibition of human PKCiota at 1 uM using 3xChocktide-PKC as substrate in presence of 33P-ATP by ProQinase assay.
Experiment [11] deals with Homeodomain-interacting protein kinase 1 (Homo sapiens) (UniProt Q86Z02). Nature of the experiment: Inhibition of recombinant human N-terminal GST-tagged HIPK1 (158 to 555 residues) expressed in Escherichia coli assessed as remaining activity at 1 uM using MBP as substrate incubated for 30 mins in presence of [gamma-33P]ATP by filter binding method relative to control.

Experiment [12] deals with Phosphatidylinositol 4-phosphate 5-kinase type-1 gamma (Homo sapiens, UniProt O60331). Nature of the experiment: Inhibition of PIP5K1C (unknown origin) using D-myo-PIP as substrate incubated for 45 mins by ADP-Glo assay. An outline of the steps:
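Substrates were 14 μM PtdIns 4-phosphate and 20 μM ATP, with inhibitor at varying concentrations. Reactions ran 45 min at ambient temperature, then luminescence detection was done as for the PI4K assays.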
(In ADP-Glo the light output rises with the ADP produced.)

In experiment [13] the target is Tyrosine-protein kinase Fer (Homo sapiens) (UniProt P16591). Put plainly: Inhibition of human FER at 1 uM using polyEY as substrate in presence of 33P-ATP by ProQinase assay.
Experiment [14] deals with Serine/threonine-protein kinase PLK4 (Homo sapiens) (UniProt O00444). Nature of the experiment: Inhibition of human SAK at 1 uM using p38-alpha KA as substrate in presence of 33P-ATP by ProQinase assay.
Experiment [15] deals with Serine/threonine-protein kinase MARK1 (Homo sapiens) (UniProt Q9P0L2). Put plainly: Inhibition of recombinant human N-terminal His6-tagged MARK1 (2 to 795 residues) expressed in baculovirus infected Sf21 cells assessed as remaining activity at 1 uM using KKKVSRSGLYRSPSMPENLNRPR as substrate incubated for 30 mins in presence of [gamma-33P]ATP by filter binding method relative to control.

Experiment [16] has as its target Tyrosine-protein kinase BTK (Homo sapiens) (UniProt Q06187). Nature of the experiment: Inhibition of human BTK at 1 uM using polyEY as substrate in presence of 33P-ATP by ProQinase assay.
For experiment [17], the target named is Homeodomain-interacting protein kinase 4 (Homo sapiens) (UniProt Q8NE63). Put plainly: Inhibition of human HIPK4 at 1 uM using RBER-IRStide as substrate in presence of 33P-ATP by ProQinase assay.
Experiment [18] concerns the target MAP/microtubule affinity-regulating kinase 3 (Homo sapiens) (UniProt P27448). Put plainly: Inhibition of human MARK3 at 1 uM using RBER-CHKtide as substrate in presence of 33P-ATP by ProQinase assay.
Experiment [19] addresses Cyclin-Y/Cyclin-dependent kinase 16 (Homo sapiens) (UniProt Q00536+Q8ND76). Put plainly: Inhibition of human PCTAIRE1/CyclinY at 1 uM using RBER-GSK3 as substrate in presence of 33P-ATP by ProQinase assay. It counts as protein-complex assay.
Experiment [20] deals with Macrophage-stimulating protein receptor (Homo sapiens) (UniProt Q04912). Nature of the experiment: Inhibition of human RON at 1 uM using polyEY as substrate in presence of 33P-ATP by ProQinase assay.
Experiment [21] deals with Ephrin type-B receptor 1 (Homo sapiens) (UniProt P54762). Nature of the experiment: Inhibition of recombinant human N-terminal His6-tagged EPHB1 (565 to 984 residues) expressed in baculovirus infected Sf21 cells assessed as remaining activity at 1 uM using Poly (Glu,Tyr) as substrate incubated for 30 mins in presence of [gamma-33P]ATP by filter binding method relative to control.

The subject of experiment [22] is U2OS. Nature of the experiment: Inhibition of PI3K in human U2OS cells expressing FLAG-tagged SGK3 assessed as reduction in PRAS40 phosphorylation at T246 residues at 0.01 to 1 uM 1 hr by immunoblot analysis. It counts as cell-based. The conditions noted are these: dose 0.01-1 µM. A digest of the protocol: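 Flp-In T-REx U2OS cells were grown in McCoy medium with 10% FBS. Expression of C-terminally FLAG-tagged full-length SGK3 was induced with 0.01 mg/ml doxycycline for 24 h. Cells were treated with inhibitor for 1 h and lysed in phosphatase-inhibitor buffer. Lysates were cleared at 16000 g for 10 min at 4°C, protein was measured by Bradford, and phosphorylation was read by immunoblot with ECL detection.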
A general note: Immunoblotting shows a protein as a band on a membrane.

Ephrin type-B receptor 1 (Homo sapiens), sequence (P54762 whole entry, the tested form may be a part): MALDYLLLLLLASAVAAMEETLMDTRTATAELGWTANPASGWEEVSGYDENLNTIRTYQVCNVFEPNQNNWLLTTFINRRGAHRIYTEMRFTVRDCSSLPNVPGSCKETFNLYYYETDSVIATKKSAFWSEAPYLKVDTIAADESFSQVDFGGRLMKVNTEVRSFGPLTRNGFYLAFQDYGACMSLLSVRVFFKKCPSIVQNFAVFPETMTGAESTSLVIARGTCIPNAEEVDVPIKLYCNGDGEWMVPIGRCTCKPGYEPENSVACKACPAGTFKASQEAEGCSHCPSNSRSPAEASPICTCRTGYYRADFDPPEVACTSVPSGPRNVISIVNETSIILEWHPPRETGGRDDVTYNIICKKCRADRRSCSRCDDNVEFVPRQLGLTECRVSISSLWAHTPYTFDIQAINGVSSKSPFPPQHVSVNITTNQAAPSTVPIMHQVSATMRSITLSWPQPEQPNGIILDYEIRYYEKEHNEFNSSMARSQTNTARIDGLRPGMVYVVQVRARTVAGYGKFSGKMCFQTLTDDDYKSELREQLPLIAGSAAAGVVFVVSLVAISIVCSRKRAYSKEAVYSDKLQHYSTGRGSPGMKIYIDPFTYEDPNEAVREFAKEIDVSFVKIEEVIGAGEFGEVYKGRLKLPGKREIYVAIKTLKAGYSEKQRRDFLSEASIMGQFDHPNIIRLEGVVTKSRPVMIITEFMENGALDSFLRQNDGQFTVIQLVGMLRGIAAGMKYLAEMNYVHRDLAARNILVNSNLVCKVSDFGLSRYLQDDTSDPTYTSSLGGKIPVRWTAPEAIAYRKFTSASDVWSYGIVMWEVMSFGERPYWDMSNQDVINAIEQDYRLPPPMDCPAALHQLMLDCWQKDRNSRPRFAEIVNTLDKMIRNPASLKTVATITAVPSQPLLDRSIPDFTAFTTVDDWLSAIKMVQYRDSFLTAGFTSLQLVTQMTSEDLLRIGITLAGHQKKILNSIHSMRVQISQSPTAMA
Phosphatidylinositol 4-phosphate 5-kinase type-1 gamma, sequence (O60331 whole entry): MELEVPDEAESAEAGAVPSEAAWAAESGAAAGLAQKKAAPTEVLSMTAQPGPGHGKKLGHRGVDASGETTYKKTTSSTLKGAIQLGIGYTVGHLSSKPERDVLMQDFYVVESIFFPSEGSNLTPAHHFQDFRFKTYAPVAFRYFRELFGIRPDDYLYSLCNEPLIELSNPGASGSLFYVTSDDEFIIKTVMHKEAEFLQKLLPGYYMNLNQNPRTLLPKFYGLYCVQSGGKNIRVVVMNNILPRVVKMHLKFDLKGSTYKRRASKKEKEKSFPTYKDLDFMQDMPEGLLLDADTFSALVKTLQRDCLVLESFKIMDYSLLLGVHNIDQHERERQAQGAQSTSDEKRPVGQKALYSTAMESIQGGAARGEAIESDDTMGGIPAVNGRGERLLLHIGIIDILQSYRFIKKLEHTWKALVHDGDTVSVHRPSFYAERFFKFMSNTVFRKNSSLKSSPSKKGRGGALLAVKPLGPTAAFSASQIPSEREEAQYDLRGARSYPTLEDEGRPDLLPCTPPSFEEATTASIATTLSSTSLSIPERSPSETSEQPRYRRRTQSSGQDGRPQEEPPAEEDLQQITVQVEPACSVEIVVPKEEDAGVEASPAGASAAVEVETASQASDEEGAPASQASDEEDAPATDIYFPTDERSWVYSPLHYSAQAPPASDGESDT
Macrophage-stimulating protein receptor (Homo sapiens), sequence (Q04912 25-304 limits assumed): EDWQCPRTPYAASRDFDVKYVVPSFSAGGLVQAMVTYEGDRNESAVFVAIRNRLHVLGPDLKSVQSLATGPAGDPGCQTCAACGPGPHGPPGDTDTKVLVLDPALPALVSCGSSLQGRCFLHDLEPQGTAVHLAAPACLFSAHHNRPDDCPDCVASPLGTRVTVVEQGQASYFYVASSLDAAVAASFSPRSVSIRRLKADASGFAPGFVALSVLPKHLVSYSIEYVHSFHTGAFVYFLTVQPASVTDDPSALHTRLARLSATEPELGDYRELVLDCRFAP
Macrophage-stimulating protein receptor (Homo sapiens), sequence (Q04912 310-1400 limits assumed): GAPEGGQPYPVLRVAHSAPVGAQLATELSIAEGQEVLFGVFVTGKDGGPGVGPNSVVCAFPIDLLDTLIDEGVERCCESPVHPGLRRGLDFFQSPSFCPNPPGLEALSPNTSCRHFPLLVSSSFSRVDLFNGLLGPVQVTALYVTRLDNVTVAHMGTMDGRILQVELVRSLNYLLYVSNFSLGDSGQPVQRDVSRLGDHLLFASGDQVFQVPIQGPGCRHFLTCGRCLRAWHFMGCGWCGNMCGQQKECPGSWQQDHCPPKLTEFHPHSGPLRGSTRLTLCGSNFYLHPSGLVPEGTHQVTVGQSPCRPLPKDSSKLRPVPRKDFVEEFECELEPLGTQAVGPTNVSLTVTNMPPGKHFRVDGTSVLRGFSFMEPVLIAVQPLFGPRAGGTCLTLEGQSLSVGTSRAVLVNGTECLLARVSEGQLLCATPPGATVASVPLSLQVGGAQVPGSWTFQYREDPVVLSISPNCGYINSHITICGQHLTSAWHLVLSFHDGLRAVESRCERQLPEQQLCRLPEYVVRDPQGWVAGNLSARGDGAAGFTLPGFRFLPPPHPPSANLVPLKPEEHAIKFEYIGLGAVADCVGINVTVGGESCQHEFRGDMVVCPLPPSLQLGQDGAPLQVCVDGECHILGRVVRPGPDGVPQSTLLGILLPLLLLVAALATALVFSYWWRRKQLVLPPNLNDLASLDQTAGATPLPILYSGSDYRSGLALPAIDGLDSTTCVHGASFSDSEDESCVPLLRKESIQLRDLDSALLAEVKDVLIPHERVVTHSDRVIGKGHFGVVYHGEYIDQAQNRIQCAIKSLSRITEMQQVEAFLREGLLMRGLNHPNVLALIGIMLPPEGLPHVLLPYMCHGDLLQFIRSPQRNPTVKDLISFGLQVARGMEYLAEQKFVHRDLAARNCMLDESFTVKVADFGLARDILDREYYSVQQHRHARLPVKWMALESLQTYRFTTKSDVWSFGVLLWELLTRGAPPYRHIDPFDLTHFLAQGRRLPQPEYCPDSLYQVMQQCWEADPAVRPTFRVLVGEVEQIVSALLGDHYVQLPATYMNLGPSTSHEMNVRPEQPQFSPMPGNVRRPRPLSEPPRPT
PAS domain-containing serine/threonine-protein kinase (Homo sapiens), sequence (Q96RG2 whole entry, the tested form may be a part): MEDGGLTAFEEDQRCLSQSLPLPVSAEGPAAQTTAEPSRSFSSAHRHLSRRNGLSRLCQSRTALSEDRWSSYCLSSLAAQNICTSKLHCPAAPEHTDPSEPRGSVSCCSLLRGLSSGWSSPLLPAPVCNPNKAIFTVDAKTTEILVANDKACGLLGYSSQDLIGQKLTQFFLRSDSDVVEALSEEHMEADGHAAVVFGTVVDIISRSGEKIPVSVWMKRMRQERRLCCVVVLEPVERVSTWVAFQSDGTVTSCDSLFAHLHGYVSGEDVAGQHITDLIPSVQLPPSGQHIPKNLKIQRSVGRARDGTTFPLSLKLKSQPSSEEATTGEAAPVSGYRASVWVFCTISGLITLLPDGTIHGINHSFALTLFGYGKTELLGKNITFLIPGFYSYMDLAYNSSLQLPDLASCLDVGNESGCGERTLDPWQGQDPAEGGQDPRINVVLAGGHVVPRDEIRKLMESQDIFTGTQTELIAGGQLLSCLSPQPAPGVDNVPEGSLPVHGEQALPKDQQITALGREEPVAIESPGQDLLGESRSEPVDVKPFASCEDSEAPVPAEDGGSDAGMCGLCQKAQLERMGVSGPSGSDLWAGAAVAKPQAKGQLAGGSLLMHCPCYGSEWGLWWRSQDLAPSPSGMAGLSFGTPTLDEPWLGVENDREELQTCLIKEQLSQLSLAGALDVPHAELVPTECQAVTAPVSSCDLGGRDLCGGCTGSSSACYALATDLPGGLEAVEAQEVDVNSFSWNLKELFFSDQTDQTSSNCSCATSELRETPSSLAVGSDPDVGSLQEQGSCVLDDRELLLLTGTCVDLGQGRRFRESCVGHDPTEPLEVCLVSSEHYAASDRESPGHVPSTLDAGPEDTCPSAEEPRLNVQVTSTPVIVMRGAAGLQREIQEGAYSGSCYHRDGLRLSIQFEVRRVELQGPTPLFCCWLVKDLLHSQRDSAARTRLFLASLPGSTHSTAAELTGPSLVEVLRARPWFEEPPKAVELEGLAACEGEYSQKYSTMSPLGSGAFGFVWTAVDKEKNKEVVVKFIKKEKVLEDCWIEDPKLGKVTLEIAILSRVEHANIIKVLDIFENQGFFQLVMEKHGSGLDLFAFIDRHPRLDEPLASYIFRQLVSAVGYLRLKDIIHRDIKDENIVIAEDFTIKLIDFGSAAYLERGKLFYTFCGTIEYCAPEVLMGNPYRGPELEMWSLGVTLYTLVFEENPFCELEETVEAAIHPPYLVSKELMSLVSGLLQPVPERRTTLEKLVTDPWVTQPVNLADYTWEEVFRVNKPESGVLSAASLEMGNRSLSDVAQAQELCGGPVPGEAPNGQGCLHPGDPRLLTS
Serine/threonine-protein kinase BRSK2 (Homo sapiens), sequence (Q8IWQ3 whole entry, the tested form may be a part): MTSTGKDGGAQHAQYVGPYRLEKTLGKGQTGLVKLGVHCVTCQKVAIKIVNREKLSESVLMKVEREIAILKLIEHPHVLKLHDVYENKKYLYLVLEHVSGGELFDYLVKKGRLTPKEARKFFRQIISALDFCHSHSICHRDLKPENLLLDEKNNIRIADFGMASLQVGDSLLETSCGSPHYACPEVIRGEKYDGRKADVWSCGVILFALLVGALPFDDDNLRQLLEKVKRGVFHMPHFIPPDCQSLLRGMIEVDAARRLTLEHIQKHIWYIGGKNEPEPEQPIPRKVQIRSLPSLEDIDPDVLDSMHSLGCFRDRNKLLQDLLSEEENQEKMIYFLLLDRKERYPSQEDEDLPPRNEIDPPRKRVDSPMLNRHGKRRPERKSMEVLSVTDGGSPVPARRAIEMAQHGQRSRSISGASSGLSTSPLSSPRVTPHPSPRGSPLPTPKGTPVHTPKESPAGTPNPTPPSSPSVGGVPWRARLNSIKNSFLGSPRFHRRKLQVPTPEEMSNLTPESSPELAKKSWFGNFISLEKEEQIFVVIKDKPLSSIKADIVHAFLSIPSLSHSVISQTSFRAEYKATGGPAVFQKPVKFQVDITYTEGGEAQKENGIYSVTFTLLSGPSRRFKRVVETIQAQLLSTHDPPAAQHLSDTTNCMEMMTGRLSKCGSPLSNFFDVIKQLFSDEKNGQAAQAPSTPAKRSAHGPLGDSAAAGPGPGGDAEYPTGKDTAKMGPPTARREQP

As a reminder, the IC50 is the concentration that inhibits the measured activity by half. Take `CC(C)(O)CNc1ncc(-c2ccnc(Nc3ccnc(Cl)c3)n2)c(CC2CC2)n1`: the Activity in experiment [1] is 105%; in experiment [4], 98%; in experiment [8], 124%; in experiment [9], 99%; in [11] it was 108%; in experiment [15] it was 114%. The Activity in [21] stood at 99%. Moreover, the inhibition entry in [2], in experiment [3], in experiment [5], in [6], in [7] and in experiment [10] was “inactive” throughout. Besides, the inhibition entry in [13], in [14], in experiment [16], in [17], in experiment [18] and in experiment [19] was “inactive” each time. Besides, the inhibition result in [20] and in experiment [22] was “inactive” throughout. In experiment [12], this compound showed an IC50 of 382 nM.
